High-throughput results deposited in PubChem by several laboratories.
ZTA DNA inh – blocks Epstein-Barr virus ZTA, an EBNA-1 counter-screen; 320,000 tested, 0.15% active; P03206; AID 2234; inhibition, % at 11 µM; ZTA-DNA binding, fluorescence polarization; in the data active = inhibition above about 33%
Target sequence (P03206 whole entry, looked up): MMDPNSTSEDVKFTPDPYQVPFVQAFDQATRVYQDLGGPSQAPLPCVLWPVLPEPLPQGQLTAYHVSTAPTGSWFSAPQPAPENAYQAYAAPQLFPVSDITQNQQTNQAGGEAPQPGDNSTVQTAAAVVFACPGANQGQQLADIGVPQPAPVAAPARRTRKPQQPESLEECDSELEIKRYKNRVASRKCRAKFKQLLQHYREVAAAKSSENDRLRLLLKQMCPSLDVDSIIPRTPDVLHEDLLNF
NR3A LBD binder – binders of NR3A ligand-binding domain, primary screen, biophysical, differential scanning fluorimetry, uHTS. AID 1259313, 2017. 340,000 tested, 2.5% active. Glutamate receptor ionotropic, NMDA 3A (GRIN3A) ligand-binding domain. Tm shift relative to glycine control, % at 25 µM. NR3A LBD differential scanning fluorimetry, Tm shift; 0% = protein alone, 100% = glycine-bound protein;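 active = melting temperature shift of at least 10% of the positive control shift, at one fixed dose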
NS3 helicase inh – inhibitors of HCV NS3 helicase, primary screen, biochemical, Cy5 molecular beacon fluorescence; Hepatitis C virus NS3 helicase; NS3 helicase DNA unwinding; inhibition, % at 10.9 µM; 290,000 tested, 0.56% active; AID 1800, 2009;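 active = inhibition above the mean of all tested compounds plus 3 SD, set per campaign, cut at about 35% in these data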;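 also: 0% = DMSO wells and 100% = thioflavine S control wells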
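Material: hepatitis C virus NS3 helicase domain fragment enzyme; measured by: Cy5 fluorescence, 0 and 60 min reads; control set: DMSO and thioflavine S; incubation: 60 min unwinding reaction at 25 °C after ATP addition; read-out basis: % inhibition from 60/0 min fluorescence ratio, DMSO 0%, thioflavine S 100%; repeats: singlicate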
FGF22 binding – binders of human FGF22 protein, primary screen, FGF22 synaptogenesis inhibitor project, biophysical, thermal shift, single point; Fibroblast growth factor 22 (Homo sapiens), Q9HCT0; recombinant FGF22 thermal shift, SYPRO orange fluorescence; percent of sucrose octasulfate shift, DMSO zero; activity (Tm shift, normalised), % at 9.99 µM; 340,000 tested, 1.5% active;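 active = mean Tm shift, scaled 0 neutral to 100 positive control, at about 1.3% or above, every replicate too, limit read from the data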
Target sequence (Q9HCT0 whole entry, looked up): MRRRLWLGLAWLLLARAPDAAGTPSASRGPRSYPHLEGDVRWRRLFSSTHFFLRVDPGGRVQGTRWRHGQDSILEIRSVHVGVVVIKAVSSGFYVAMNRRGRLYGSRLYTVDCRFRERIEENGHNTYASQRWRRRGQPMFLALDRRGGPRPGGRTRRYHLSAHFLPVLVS
EBNA-1 inhibitor – EBNA-1 DNA-binding inhibitors, primary screen, biochemical, fluorescence polarization; inhibition, % at 14.8 µM; 300,000 tested, 0.34% active; in the data active = inhibition above about 28%
DNA FID counter – compounds displacing fluorescent DNA intercalator, primary screen, artefact control for HCV NS3 helicase inhibitor project, biochemical, FID fluorescence | DNA fluorescent intercalator displacement | inhibition, % at 7.9 µM | 290,000 tested, 0.17% active; in the data active = inhibition above about 37%;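 also: 0% = vehicle and 100% = reference compound; higher means more ethidium bromide displaced from hairpin DNA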
Active calls of the source: *; x = not tested or not shown. Sampled rows, rich in hits. Any-hit rate of the full collection: about 3.6%.

SMILES	ZTA DNA inh	NR3A LBD binder	NS3 helicase inh	FGF22 binding	EBNA-1 inhibitor	DNA FID counter
COC(=O)c1ccc(NC(=O)NCCCl)cc1	4	1	-3	0	2	10
CCCNC(=O)C[C@@H]1CC[C@H]2[C@@H](COC[C@@H](O)CN2C(=O)c2ccccn2)O1	x	x	x	0	x	x
COc1ccc(S(=O)(=O)Nc2ccc3c(c2)C(=O)N([C@H](C)CO)C[C@@H](C)[C@H](CN(C)S(=O)(=O)c2ccc(OC)cc2)OCCCC[C@@H](C)O3)cc1	x	x	x	0	x	x
CCN(CC(=O)NCc1ccc(F)cc1)C(=O)COc1ccc2ccccc2c1	2	10*	5	x	-6	-22
CCOC(=O)c1c(NC2OC(=O)c3c2ccc(OC)c3OC)sc(C(=O)OC(C)(C)C)c1C (stereo unspecified)	11	18*	5	x	2	-13
Cc1cccc(NC(=O)Nc2ccc(Cl)c(Cl)c2)n1	-22	3	22	0	2	1
Oc1ccccc1/C=N/Nc1cccc2cccnc12	7	10*	-12	x	7	-1
C[C@@H]1CN([C@@H](C)CO)C(=O)Cc2cc(NC(=O)CCN3CCOCC3)ccc2O[C@@H]1CN(C)S(=O)(=O)c1ccc(F)cc1	x	x	x	0	x	x
Cc1ccc(CNC(=O)CCCC(=O)Nc2cc(C)on2)cc1	3	0	-10	43*	10	-2
Nc1nc(N)c2c(n1)CN(Cc1ccc(Cl)cc1)C2	x	x	x	43*	x	x
Oc1ccc(Br)cc1-c1cc(-c2ccccc2)n[nH]1	15	29*	-10	x	16	0
COc1cccc(NC(=O)N[C@H]2CC[C@@H](CC(=O)N3CCCCC3)O[C@H]2CO)c1	x	x	x	0	x	x
O=C(c1ccccc1NS(=O)(=O)c1cccc2cccnc12)N1CCOCC1	3	-1	3	43*	-7	-5
OCCNCCCCSc1ccc(Cl)cc1	-14	0	-9	0	1	9
CCCN1C[C@H](C)[C@@H](OC)CN(C)C(=O)c2cc(NC(=O)c3cccc(F)c3)ccc2OC[C@H]1C	x	x	x	-1	x	x
COC(=O)c1cc(NS(=O)(=O)c2ccc(N3CCC(C)CC3)c([N+](=O)[O-])c2)cc(C(=O)OC)c1	-12	18*	-3	0	10	-5
CCCCOc1ccc(/C=C/C(=O)Nc2ccc([N+](=O)[O-])cc2C)cc1	9	-9	-3	x	-3	5
Cc1ccc([N+](=O)[O-])cc1CN1CCN(c2ncc(Cc3ccccc3)cn2)CC1	x	x	x	43*	x	x
COc1ccc2c3c([nH]c2c1)[C@@H](CO)N(C(=O)CN(C)C)CC31CN(CC2CC2)C1	x	x	x	0	x	x
Cc1noc(C)c1S(=O)(=O)N(C)C[C@@H]1OCCCC[C@@H](C)Oc2ccc(NC(=O)c3ccccc3)cc2C(=O)N([C@@H](C)CO)C[C@H]1C	x	x	x	0	x	x
CCOc1ccc(C=NNc2ccc(S(=O)(=O)Nc3ccccc3C(=O)O)cc2[N+](=O)[O-])cc1	x	5	x	0	x	x
CC(C)NC(=O)N(C)C[C@@H]1Oc2c(NS(=O)(=O)c3cn(C)cn3)cccc2C(=O)N([C@H](C)CO)C[C@@H]1C	x	x	x	0	x	x
Cc1cccc(NC(=O)c2oc(=O)c3ccccc3c2-c2ccccc2)c1C	4	16*	-6	x	-5	0
COCCN=c1scc(-c2ccco2)n1/N=C/c1ccc(O)c(O)c1O	1	-6	21	0	-4	-16
CC(C)C(=O)Nc1ccc(C(=O)N/N=C/c2cc(Br)cc(Br)c2O)cc1	-1	31*	2	0	-8	1
SMILES	ZTA DNA inh	NR3A LBD binder	NS3 helicase inh	FGF22 binding	EBNA-1 inhibitor	DNA FID counter
Cc1ccc2[nH]c(-c3cccc(N)c3)cc2c1	11	31*	-61	x	11	0
CO[C@@H]1CN(C)C(=O)c2cc(NC(C)=O)ccc2OC[C@H](C)N(C(=O)c2ccc(F)cc2)C[C@H]1C	x	x	x	0	x	x
Cc1c(CC(=O)Nc2ccc(Cl)cc2)sc2ccc(Cl)cc12	-9	28*	3	0	3	1
Cc1ccc(OCC(=O)Nc2nnc(C3CCCO3)s2)c(Br)c1 (stereo unspecified)	7	-1	1	44*	-3	-12
O=S(=O)(NCc1csc(-c2cccnc2)n1)c1cccs1	2	-1	-1	0	-3	0
Cc1ccc(NC(=O)c2cccs2)cc1S(=O)(=O)Nc1cccc(Cl)c1	-8	35*	-14	0	-14	-4
COc1ccc2c3c([nH]c2c1)[C@@H](CO)N(C(=O)NC(C)C)CC31CN(C(=O)c2cnccn2)C1	x	x	x	0	x	x
CCCCNC(=S)Nc1ccc2cn[nH]c2c1	0	21*	1	0	10	-4
CCOc1ccccc1Cn1c(=O)sc2ccccc21	-7	-1	1	43*	5	-5
Cc1cccc(C(=O)Nc2ccccc2SCC(=O)Nc2ccc(C)c(Cl)c2)c1	3	15*	0	x	-4	2
COc1ccc(CN(C)C[C@H]2Oc3c(NC(=O)CCCCCC(=O)Nc4ccccc4N)cccc3C(=O)N([C@H](C)CO)C[C@@H]2C)cc1	x	x	x	0	x	x
COCCNC(=O)C[C@H]1C[C@@H]2c3cc(NS(C)(=O)=O)ccc3O[C@@H]2[C@@H](CO)O1	x	x	x	0	x	x
CCOC(=O)c1sc(NC(=O)CSc2n[nH]c(-c3ccc(Cl)cc3Cl)n2)c(C#N)c1C	-3	33*	4	x	-14	1
C[C@H]1CN([C@@H](C)CO)C(=O)c2c(c3ccccc3n2C)-c2ccccc2CO[C@@H]1CN(C)C(=O)C1CC1	x	x	x	0	x	x
CC(C)C#Cc1cnc2c(c1)C(=O)N([C@H](C)CO)C[C@@H](C)[C@@H](CN(C)C(=O)Cc1ccncc1)O2	x	x	x	0	x	x
O=C(Nc1ccc(Cl)cc1)N[C@@H]1c2c(ccc3ccccc23)OC[C@@H]1CO	4	26*	-11	0	4	-4
O=C(OCc1ccc(Cl)c(Cl)c1)c1cccnc1Cl	-11	1	-7	0	-5	-19
Nc1ccc(C(=O)OCC(=O)N2CCOCC2)cc1[N+](=O)[O-]	0	0	11	43*	-4	-3
CCCn1c(SCC(=O)Nc2cccc(C)n2)nc2c1c(=O)n(C)c(=O)n2C	-19	-3	6	43*	-8	1
Cn1c(CNc2ccc(Cl)cc2)nc2ccccc21	-14	12*	6	x	-13	-3
